Measurements reported in ChEMBL document CHEMBL1128331, “New antianginal nitro esters with reduced hypotensive activity. Synthesis and pharmacological evaluation of 3-[(nitrooxy)alkyl]-2H-1,3-benzoxazin-4(3H)-ones” (J Med Chem, 1995).
pIC50: −log10 of the molar value.

Tests used:
[1] = species on record: Rattus norvegicus; experiment: Inhibition of vasopressin-induced ECG changes in rat; format: functional
Procedure, shortened: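 Urethane-anesthetized (1.25 g/kg ip) male Sprague-Dawley rats, lead II ECG. Arg8-vasopressin 1 IU/kg iv (1 mL/kg over 20 s) given 10 min after iv drug or vehicle (GTN 1 min before). T-wave rise measured in mV. 8 rats per dose; percent inhibition against mean control; ED50 from dose-effect regression line.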

[2] = species on record: Oryctolagus cuniculus; experiment: Vasorelaxation activity in the isolated endothelium-denuded rabbit aorta; format: functional
Procedure, shortened: (§1)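 Endothelium-denuded rabbit aortic strips, precontracted to a stable plateau, then given increasing concentrations cumulatively in the organ chamber; IC50 calculated from the concentration-response curves.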

[3] = tested on: Rattus norvegicus; experiment: Concentration required to reduce mean arterial blood pressure in rat after intravenous administration.; format: functional; conditions: Artery
Procedure, shortened: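 Male Sprague-Dawley rats (350-400 g), urethane 1.25 g/kg ip, tracheal cannula. Carotid catheter records mean arterial pressure continuously; heart rate taken from the pressure wave. Dosing through femoral vein, 1 mL/kg over 20 s. Change expressed as percent of basal; ED20 (dose giving 20% MABP fall) taken from the dose-response curve.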

[4] = tested on: Rattus norvegicus; experiment: Inhibition of methacholine-induced ECG changes in the anesthetized rat after intravenous administration.; format: functional
Procedure, shortened: (§2)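 Urethane-anesthetized male Sprague-Dawley rats, lead II ECG. Methacholine 8.0 µg in 0.02 mL over 1 s delivered into coronary arteries via a tube passed through the right carotid artery into the coronary ostia; S-T elevation measured in mV. Injection repeated at intervals after a single iv or oral dose. Five rats per dose; percent inhibition over basal; ED50.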

[5] = species on record: Rattus norvegicus; experiment: Selectivity index as the ratio of doses requires to induce a reduction in MABP and that required to prevent ECG changes.; format: functional
Procedure, shortened: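 Ratio of the iv ED20 for a 20% fall in mean arterial pressure to the iv ED50 for preventing ECG changes, both measured in urethane-anesthetized rats.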

[6] = Partition coefficient (logP); format: physicochemical; conditions: octanol/water
[7] = tested on: Rattus norvegicus; experiment: Inhibition of methacholine-induced ECG changes in the anesthetized rat after oral administration.; format: functional; procedure, shortened: as §2
[8] = species on record: Oryctolagus cuniculus; experiment: Compound was tested for vasorelaxation activity in the isolated endothelium-denuded rabbit aorta; format: functional; procedure, shortened: as §1

pIC50 [2]	logP [6]	pIC50 [8]	Structure (SMILES)	ED50 [1]	ED20 [3]	ED50 [4]	Selectivity index [5]	ED50 [7]
6.90	–	–	Cc1cccc2c1C(=O)N(CCO[N+](=O)[O-])CO2	0.0046 mg/kg	0.3 mg/kg	> 0.01 mg/kg	65	–
7.03	1.85	–	O=C1c2ccccc2OCN1CCO[N+](=O)[O-] [SINITRODIL]	0.0021 mg/kg	0.19 mg/kg	–	90	0.118 mg/kg
–	2.73	6.66	O=C1c2ccc(C(F)(F)F)cc2OCN1CCO[N+](=O)[O-]	0.0015 mg/kg	> 0.3 mg/kg	0.082 mg/kg	200	> 0.3 mg/kg
7.46	2.41	–	Cc1ccc2c(c1)C(=O)N(CCO[N+](=O)[O-])CO2	0.006 mg/kg	0.037 mg/kg	0.00041 mg/kg	8.6	0.142 mg/kg
6.19	–	–	CN(C)/C=N/c1ccc2c(c1)C(=O)N(CCO[N+](=O)[O-])CO2	–	1.27 mg/kg	0.0171 mg/kg	131	> 0.3 mg/kg
7.01	–	–	O=C1c2ccccc2OCN1CCCCCO[N+](=O)[O-]	–	0.73 mg/kg	–	13	–
7.15	2.56	–	O=C1c2ccc(Cl)cc2OCN1CCO[N+](=O)[O-]	–	0.79 mg/kg	–	72	–
6.64	1.83	–	COc1ccc2c(c1)C(=O)N(CCO[N+](=O)[O-])CO2	0.0051 mg/kg	> 1 mg/kg	0.013 mg/kg	421	0.1 mg/kg
6.96	2.41	–	Cc1ccc2c(c1)OCN(CCO[N+](=O)[O-])C2=O	–	0.22 mg/kg	–	17.5	–
7.15	1.28	–	N#Cc1ccc2c(c1)C(=O)N(CCO[N+](=O)[O-])CO2	–	> 0.3 mg/kg	–	26	–
7.11	–	–	O=C1c2ccccc2OCN1CCCO[N+](=O)[O-]	–	–	0.001 mg/kg	–	–
7.43	2.56	–	O=C1c2cc(Cl)ccc2OCN1CCO[N+](=O)[O-]	0.107 mg/kg	0.088 mg/kg	–	0.87	–
7.33	1.83	–	COc1ccc2c(c1)OCN(CCO[N+](=O)[O-])C2=O	0.002 mg/kg	0.29 mg/kg	> 0.01 mg/kg	147	> 0.3 mg/kg
6.44	–	–	Cc1cccc2c1OCN(CCO[N+](=O)[O-])C2=O	0.0582 mg/kg	0.88 mg/kg	–	15	–
–	–	–	O=C(NCCO[N+](=O)[O-])c1cccnc1 [NICORANDIL]	0.94 mg/kg	0.16 mg/kg	0.047 mg/kg	–	3 mg/kg

Structure (SMILES)	pIC50 [2]	logP [6]	pIC50 [8]	ED50 [1]	ED20 [3]	ED50 [4]	Selectivity index [5]	ED50 [7]
O=[N+]([O-])OCC(CO[N+](=O)[O-])O[N+](=O)[O-] [NITROGLYCERIN]	7.80	–	–	0.545 mg/kg	0.0054 mg/kg	0.036 mg/kg	0.01	–
O=C1c2cc([N+](=O)[O-])ccc2OCN1CCO[N+](=O)[O-]	7.68	1.57	–	0.064 mg/kg	0.076 mg/kg	–	1.2	–
